ChEMBL document CHEMBL2057128, “Chemoenzymatic synthesis and biological evaluation of 2- and 3-hydroxypyridine derivatives against Leishmania mexicana” (Bioorg Med Chem, 2012)
Values after ≈ are worked out from the molar mass of the structure shown. Active and inactive are the calls of the source. The rule behind the calls is not given here.

Tests used:
Leishmania mexicana [1] = experiment: Antileishmanial activity against promastigote form of Leishmania mexicana from 10 to 50 ug/mL measured every 2 days for 10 days by neubauer chamber analysis; type: functional, organism-based
How it was run: (§1)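 Promastigotes grown at 28 °C in cell-free medium (Na2HPO4, KCl, glucose, pH about 7.5) supplemented after sterilization with penicillin (100 IU/mL), streptomycin, haemin and 20% v/v heat-inactivated fetal calf serum. Cultures started from exponential-phase inocula, shaken manually twice daily, compounds added with DMSO at 0.1% final. Parasites counted in a Neubauer chamber every two days over 10 days.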

Leishmania mexicana [2] = experiment: Growth inhibition of promastigote form of Leishmania mexicana at 20 ug/mL measured after 1 day by neubauer chamber analysis; type: functional; conditions: 24 h, read-out: GI
Leishmania mexicana [3] = experiment: Growth inhibition of promastigote form of Leishmania mexicana at 20 ug/mL measured after 10 days by neubauer chamber analysis; type: functional; conditions: 240 h, read-out: GI; how it was run: as §1
Leishmania mexicana [4] = experiment: Growth inhibition of promastigote form of Leishmania mexicana at 10 ug/mL measured after 6 days by neubauer chamber analysis; type: functional; conditions: 144 h, read-out: GI; how it was run: as §1
Leishmania mexicana [5] = experiment: Antileishmanial activity against promastigote form of Leishmania mexicana measured every 2 days for 10 days by neubauer chamber analysis; type: functional, organism-based; how it was run: as §1

| Structure (SMILES) | Activity (Leishmania mexicana [1]) | also measured |
| --- | --- | --- |
| CC(=O)OCCCCCCCCCOc1ccccn1 | inactive | – |
| CC(=O)OCCCCCCCCCCCCOc1cccnc1 | – | inhibition of growth at 20 µg/mL (Leishmania mexicana [2]): 50%; inhibition of growth at 20 µg/mL (Leishmania mexicana [3]): 80%; inhibition of growth at 10 µg/mL (Leishmania mexicana [4]): 25%; IC50 (Leishmania mexicana [5]): 12 µg/mL (≈ 37.3 µM) |
| CC(=O)OCCCCCCCCCCCOc1ccccn1 | inactive | – |
| CC(=O)OCCCCCCCCOc1ccccn1 | inactive | – |
| OCCCCCCCCCCCCOc1ccccn1 | inactive | – |
| OCCCCCCCOc1ccccn1 | inactive | – |
| OCCCCCCOc1cccnc1 | inactive | – |
| OCCCCCCCCCCCOc1ccccn1 | inactive | – |
| CCC(=O)OCCCCCCCCCCCOc1ccccn1 | inactive | – |
| CC(=O)OCCCCCCCCOc1cccnc1 | inactive | – |
| CN[C@@H]1[C@@H](O)[C@@H](O[C@@H]2[C@@H](O)[C@H](O[C@H]3O[C@H]([C@@H](C)O)[C@@H](O)[C@H](O)[C@H]3N)[C@@H](N)C[C@H]2N)OC[C@]1(C)O [GENETICIN] | – | IC50 (Leishmania mexicana [5]): 50 µg/mL (≈ 101 µM) |
| CC(=O)OCCCCCCCOc1ccccn1 | inactive | – |
| OCCCCCCCCCOc1ccccn1 | inactive | – |
| OCCCCCCCCCCCCOc1cccnc1 | – | inhibition of growth at 20 µg/mL (Leishmania mexicana [2]): 50%; inhibition of growth at 20 µg/mL (Leishmania mexicana [3]): 95%; inhibition of growth at 10 µg/mL (Leishmania mexicana [4]): 25%; IC50 (Leishmania mexicana [5]): 16 µg/mL (≈ 57.3 µM) |
| OCCCCCCCCCCOc1ccccn1 | inactive | – |
| OCCCCCCCOc1cccnc1 | inactive | – |
| CC(=O)OCCCCCCOc1ccccn1 | inactive | – |
| CC(=O)OCCCCCCCOc1cccnc1 | inactive | – |
| OCCCCCCCCOc1cccnc1 | inactive | – |
| CCC(=O)OCCCCCCCCCCCOc1cccnc1 | inactive | – |
| OCCCCCCCCCOc1cccnc1 | inactive | – |
| OCCCCCCCCOc1ccccn1 | inactive | – |
| CC(=O)OCCCCCCCCCCOc1ccccn1 | inactive | – |
| OCCCCCCOc1ccccn1 | inactive | – |
| OCCCCCCCCCCCOc1cccnc1 | inactive | – |
| CC(=O)OCCCCCCCCCCCCOc1ccccn1 | inactive | – |
| CC(=O)OCCCCCCOc1cccnc1 | inactive | – |
| CC(=O)OCCCCCCCCCCCOc1cccnc1 | inactive | – |
| CC(=O)OCCCCCCCCCCOc1cccnc1 | – | IC50 (Leishmania mexicana [5]): 20 µg/mL (≈ 68.2 µM) |
| OCCCCCCCCCCOc1cccnc1 | inactive | – |
